Calls of active or inactive are those of the source. No cut-off for these calls is given here.
Experiments:
[1] = biological target: T1, Toll-like receptor 8 (Homo sapiens) (UniProt Q9NR97); test: Activation of human TLR8 expressed in HEK293XL assessed as fold induction of NF-kappaB activity at 50 ug/ml after 18 hrs by reporter gene assay relative to control
T1 sequence (whole entry): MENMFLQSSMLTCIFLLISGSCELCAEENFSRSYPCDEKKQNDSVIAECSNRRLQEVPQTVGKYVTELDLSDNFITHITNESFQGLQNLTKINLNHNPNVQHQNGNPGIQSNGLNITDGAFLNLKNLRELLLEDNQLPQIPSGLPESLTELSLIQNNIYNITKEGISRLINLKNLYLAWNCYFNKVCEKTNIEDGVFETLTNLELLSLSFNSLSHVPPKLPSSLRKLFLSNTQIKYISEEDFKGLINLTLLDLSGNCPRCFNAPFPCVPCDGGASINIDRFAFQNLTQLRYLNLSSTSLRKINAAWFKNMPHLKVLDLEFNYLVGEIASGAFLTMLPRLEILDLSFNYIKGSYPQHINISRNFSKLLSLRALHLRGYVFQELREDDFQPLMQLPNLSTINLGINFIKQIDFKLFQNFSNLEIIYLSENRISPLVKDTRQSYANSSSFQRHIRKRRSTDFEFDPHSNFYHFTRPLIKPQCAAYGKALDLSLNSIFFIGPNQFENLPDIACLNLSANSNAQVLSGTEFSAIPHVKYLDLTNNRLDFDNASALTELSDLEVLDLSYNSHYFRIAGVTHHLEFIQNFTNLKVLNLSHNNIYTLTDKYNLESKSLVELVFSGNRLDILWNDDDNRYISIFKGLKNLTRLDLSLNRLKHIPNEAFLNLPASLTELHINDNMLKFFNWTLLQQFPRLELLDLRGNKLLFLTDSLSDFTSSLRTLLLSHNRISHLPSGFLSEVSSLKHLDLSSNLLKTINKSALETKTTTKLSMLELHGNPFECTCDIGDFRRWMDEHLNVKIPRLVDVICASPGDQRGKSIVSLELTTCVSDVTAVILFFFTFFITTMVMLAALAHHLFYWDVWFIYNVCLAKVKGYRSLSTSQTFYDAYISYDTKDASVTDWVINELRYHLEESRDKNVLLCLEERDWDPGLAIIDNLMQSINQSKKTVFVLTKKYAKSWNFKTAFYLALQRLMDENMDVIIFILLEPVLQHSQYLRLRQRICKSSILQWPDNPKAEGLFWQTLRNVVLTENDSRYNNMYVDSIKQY
How it was run: (§1)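 HEK293 cells stably expressing human TLR7 or TLR8, transiently transfected with SEAP reporter plasmid; medium replaced, SIMRA compounds added, 18 h incubation. Supernatant SEAP measured by QuantiBlue; expressed as fold increase in NF-κB activity over PBS control. Tabulated data at 50 μg/mL, representative of three independent experiments.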

[2] = biological target: T2, Toll-like receptor 7 (Homo sapiens) (UniProt Q9NYK1); test: Activation of human TLR7 expressed in HEK293XL assessed as fold induction of NF-kappaB activity at 50 ug/ml after 18 hrs by reporter gene assay relative to control; how it was run: as §1
T2 sequence (whole entry): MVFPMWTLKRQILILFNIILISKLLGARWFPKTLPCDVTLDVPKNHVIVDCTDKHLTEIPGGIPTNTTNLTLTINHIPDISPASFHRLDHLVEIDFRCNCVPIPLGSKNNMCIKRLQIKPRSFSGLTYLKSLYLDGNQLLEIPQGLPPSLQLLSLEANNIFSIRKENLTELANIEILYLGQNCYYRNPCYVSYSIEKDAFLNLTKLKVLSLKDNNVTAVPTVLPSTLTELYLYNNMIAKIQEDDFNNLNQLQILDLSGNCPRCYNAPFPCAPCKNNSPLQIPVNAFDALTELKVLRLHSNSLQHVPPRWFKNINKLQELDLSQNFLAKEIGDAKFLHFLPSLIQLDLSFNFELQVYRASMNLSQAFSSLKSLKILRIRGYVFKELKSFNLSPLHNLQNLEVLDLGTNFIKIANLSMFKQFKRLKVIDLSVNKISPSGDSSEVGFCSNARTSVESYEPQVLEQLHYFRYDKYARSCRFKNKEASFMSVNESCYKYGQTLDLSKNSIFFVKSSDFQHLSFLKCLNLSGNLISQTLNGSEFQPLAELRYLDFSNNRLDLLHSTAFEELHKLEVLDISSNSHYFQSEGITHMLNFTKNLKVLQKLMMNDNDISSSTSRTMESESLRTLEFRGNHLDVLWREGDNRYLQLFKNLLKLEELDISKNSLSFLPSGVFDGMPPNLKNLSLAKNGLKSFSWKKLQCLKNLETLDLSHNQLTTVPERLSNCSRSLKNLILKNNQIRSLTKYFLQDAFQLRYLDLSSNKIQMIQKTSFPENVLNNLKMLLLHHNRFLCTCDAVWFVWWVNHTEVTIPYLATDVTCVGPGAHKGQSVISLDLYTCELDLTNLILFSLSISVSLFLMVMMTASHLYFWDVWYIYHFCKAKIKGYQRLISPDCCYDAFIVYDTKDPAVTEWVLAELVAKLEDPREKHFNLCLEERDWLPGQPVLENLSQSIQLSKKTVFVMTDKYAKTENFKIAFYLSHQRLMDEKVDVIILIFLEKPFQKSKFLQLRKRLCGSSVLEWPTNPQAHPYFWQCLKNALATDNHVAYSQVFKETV

PBMC = test: Immunomodulatory activity in human PBMC assessed as induction of TNFalpha at 100 ug/ml after 24 hrs; format: functional, cell-based
How it was run: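 Human PBMCs plated at 5 × 10^6 cells/mL; compounds dissolved in PBS added at various concentrations, 37 °C for 24 h. Supernatant cytokines/chemokines quantified with human Luminex multiplex kit.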

Homo sapiens = organism: Homo sapiens; test: Ratio of human TLR7 activity to human TLR8 activity
How it was run: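 TLR7/TLR8 ratio computed from fold NF-κB (SEAP reporter) activation in HEK293 cells stably expressing human TLR7 versus TLR8, compounds at 50 μg/mL, 18 h exposure; representative of three independent experiments.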

Splenocyte [3] = test: Immunomodulatory activity in C57BL/6 mouse splenocytes bearing TLR7 receptor assessed as IL12 release at 100 ug/ml after 24 hrs by ELISA; format: functional, cell-based
How it was run: (§2)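 C57BL/6 splenocytes in RPMI 1640 with 10% FBS, penicillin/streptomycin, 2 mM L-glutamine, plated at 5 × 10^6 cells/mL; compounds in PBS added, 37 °C for 24 h. Supernatant IL-12 and IL-6 by ELISA; representative of three independent experiments.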

[4] = Metabolic stability in human serum assessed as full length product remaining after 10 mins by HPLC; format: ADME, cell-free; conditions: read-out: Stability
How it was run: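 About 0.5 A260 units compound in 1% human serum in PBS, 37 °C; aliquot taken at 10 min, analysed by anion-exchange HPLC for percent intact full-length product.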

Splenocyte [5] = test: Immunomodulatory activity in C57BL/6 mouse splenocytes bearing TLR7 receptor assessed as IL6 release at 100 ug/ml after 24 hrs by ELISA; format: functional, cell-based; how it was run: as §2

- fold change (FC) [1]: 2.1
- fold change (FC) [2]: 16.6
- Ratio (Homo sapiens): 7.9
- Activity (Splenocyte [3]): Active
- remaining at 10 min [4]: 86%
- Activity (Splenocyte [5]): Active
Compound: Nc1ccn([C@@H]2O[C@H](COP(=O)(S)O[C@H]3[C@@H](O)[C@H](n4cnc5c(N)ncnc54)O[C@@H]3CO)[C@@H](OP(=O)(S)OC[C@H]3O[C@@H](n4ccc(=O)[nH]c4=O)[C@H](O)[C@@H]3OP(=O)(S)OC[C@H]3O[C@@H](n4ccc(=O)[nH]c4=O)[C@H](O)[C@@H]3OP(=O)(S)OC[C@H]3O[C@@H](n4ccc5c(=O)[nH]c(N)nc54)[C@H](O)[C@@H]3OP(=O)(S)OC[C@H]3O[C@@H](n4cnc5c(N)ncnc54)[C@H](O)[C@@H]3OP(=O)(S)OC[C@H]3O[C@@H](n4ccc(N)nc4=O)[C@H](O)[C@@H]3OP(=O)(S)OC[C@H]3O[C@@H](n4ccc5c(=O)[nH]c(N)nc54)[C@H](O)[C@@H]3OP(=O)(S)OC[C@H]3O[C@@H](n4cnc5c(N)ncnc54)[C@H](O)[C@@H]3OP(=O)(S)OC[C@H]3O[C@@H](n4ccc(=O)[nH]c4=O)[C@H](O)[C@@H]3OP(=O)(S)OC[C@H]3O[C@@H](n4ccc(=O)[nH]c4=O)[C@H](O)[C@@H]3OP(=O)(S)OCC(O)COP(=O)(S)O[C@H]3[C@@H](O)[C@H](n4ccc(=O)[nH]c4=O)O[C@@H]3COP(=O)(S)O[C@H]3[C@@H](O)[C@H](n4ccc(=O)[nH]c4=O)O[C@@H]3COP(=O)(S)O[C@H]3[C@@H](O)[C@H](n4cnc5c(N)ncnc54)O[C@@H]3COP(=O)(S)O[C@H]3[C@@H](O)[C@H](n4ccc5c(=O)[nH]c(N)nc54)O[C@@H]3COP(=O)(S)O[C@H]3[C@@H](O)[C@H](n4ccc(N)nc4=O)O[C@@H]3COP(=O)(S)O[C@H]3[C@@H](O)[C@H](n4cnc5c(N)ncnc54)O[C@@H]3COP(=O)(S)O[C@H]3[C@@H](O)[C@H](n4ccc5c(=O)[nH]c(N)nc54)O[C@@H]3COP(=O)(S)O[C@H]3[C@@H](O)[C@H](n4ccc(=O)[nH]c4=O)O[C@@H]3COP(=O)(S)O[C@H]3[C@@H](O)[C@H](n4ccc(=O)[nH]c4=O)O[C@@H]3COP(=O)(S)O[C@H]3[C@@H](O)[C@H](n4ccc(N)nc4=O)O[C@@H]3COP(=O)(S)O[C@H]3[C@@H](O)[C@H](n4cnc5c(N)ncnc54)O[C@@H]3CO)[C@H]2O)c(=O)n1 (some centres not stated)
- Activity (PBMC): 115 pg/mL

Reference: ChEMBL document CHEMBL1154352, “Toll-like receptor 7 selective synthetic oligoribonucleotide agonists: synthesis and structure-activity relationship studies” (J Med Chem, 2009)
